These results are taken from ChEMBL document CHEMBL1145100, “Structure-activity relationship of imidazo[1,2-a]pyridines as ligands for detecting beta-amyloid plaques in the brain” (J Med Chem, 2003).

A value given as a limit tells only on which side of the number the result lay.

The target of this assay is Amyloid-beta precursor protein (Homo sapiens, UniProt P05067). Briefly: Inhibition constant against [125I]-7 (TZDM) binding to Amyloid beta 1-40 aggregates. The essentials: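 Abeta40 peptide aggregated at 0.5 mg/mL in pH 7.4 buffer (10 mM sodium phosphate, 1 mM EDTA), 37 °C for 36-42 h with shaking. Competition in 1 mL of 40% EtOH: fibrils 10-50 nM final, radiotracer 0.05 nM, inhibitors 10^-5 to 10^-10 M. Nonspecific binding with 2 µM thioflavin-T. Incubated 3 h at room temperature, then GF/B filtration with 10% ethanol washes and gamma counting. Ki from nonlinear regression.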
Chain of Amyloid-beta precursor protein (P05067 whole entry): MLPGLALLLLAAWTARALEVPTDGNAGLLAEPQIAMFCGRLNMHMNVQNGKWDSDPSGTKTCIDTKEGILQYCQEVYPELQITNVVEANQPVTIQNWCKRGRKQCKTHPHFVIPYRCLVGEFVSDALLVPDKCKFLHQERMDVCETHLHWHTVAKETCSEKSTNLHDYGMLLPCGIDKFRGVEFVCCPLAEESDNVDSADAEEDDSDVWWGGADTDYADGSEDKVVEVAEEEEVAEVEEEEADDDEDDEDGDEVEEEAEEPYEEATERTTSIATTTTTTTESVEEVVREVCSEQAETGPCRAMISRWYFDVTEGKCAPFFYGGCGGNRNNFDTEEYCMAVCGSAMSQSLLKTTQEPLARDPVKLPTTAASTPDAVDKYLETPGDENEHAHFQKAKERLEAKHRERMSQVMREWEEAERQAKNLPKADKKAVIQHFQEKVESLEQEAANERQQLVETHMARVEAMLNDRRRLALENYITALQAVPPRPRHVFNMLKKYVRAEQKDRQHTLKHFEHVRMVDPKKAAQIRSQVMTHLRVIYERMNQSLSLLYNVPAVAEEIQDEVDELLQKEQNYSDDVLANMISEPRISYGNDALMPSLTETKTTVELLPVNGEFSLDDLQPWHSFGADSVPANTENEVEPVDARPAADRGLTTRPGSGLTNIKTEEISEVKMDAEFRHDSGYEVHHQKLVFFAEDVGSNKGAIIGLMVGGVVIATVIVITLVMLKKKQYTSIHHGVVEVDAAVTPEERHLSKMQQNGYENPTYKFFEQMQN

Turning to `CN(C)c1ccc(-c2cn3ccccc3n2)cc1`, the inhibition constant (Ki) – broadly, the dissociation constant of the complex between target and ligand, obtained from inhibition or displacement – is greater than 2000 nM.
